Results published in ChEMBL document CHEMBL1154522, “Aryl sulfamates are broad spectrum inactivators of sulfatases: effects on sulfatases from various sources” (Bioorg Med Chem Lett, 2009).

How the values were obtained:
[1] = substrate: O=[N+]([O-])c1ccc(OS(=O)(=O)O)cc1; experiment: Activity at Pseudomonas aeruginosa recombinant arylsulfatase A expressed in Escherichia coli assessed per mg of protein
Method in brief: (§1)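 Hydrolysis of potassium 4-nitrophenyl sulfate followed by release of 4-nitrophenol; Vmax is expressed per mg protein and Km in mM; Vmax/Km is derived from these.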

[2] = substrate: O=[N+]([O-])c1ccc(OS(=O)(=O)O)cc1; experiment: Activity at Pseudomonas aeruginosa recombinant arylsulfatase A expressed in Escherichia coli; method in brief: as §1

B1: Arylsulfatase (Pseudomonas aeruginosa (strain ATCC 15692 / PAO1 / 1C / PRS 101 / LMG12228)), P51691 (protein)
chain: MSKRPNFLVIVADDLGFSDIGAFGGEIATPNLDALAIAGLRLTDFHTASTCSPTRSMLLTGTDHHIAGIGTMAEALTPELEGKPGYEGHLNERVVALPELLREAGYQTLMAGKWHLGLKPEQTPHARGFERSFSLLPGAANHYGFEPPYDESTPRILKGTPALYVEDERYLDTLPEGFYSSDAFGDKLLQYLKERDQSRPFFAYLPFSAPHWPLQAPREIVEKYRGRYDAGPEALRQERLARLKELGLVEADVEAHPVLALTREWEALEDEERAKSARAMEVYAAMVERMDWNIGRVVDYLRRQGELDNTFVLFMSDNGAEGALLEAFPKFGPDLLGFLDRHYDNSLENIGRANSYVWYGPRWAQAATAPSRLYKAFTTQGGIRVPALVRYPRLSRQGAISHAFATVMDVTPTLLDLAGVRHPGKRWRGREIAEPRGRSWLGWLSGETEAAHDENTVTGWELFGMRAIRQGDWKAVYLPAPVGPATWQLYDLARDPGEIHDLADSQPGKLAELIEHWKRYVSETGVVEGASPFLVR
- Vmax [1]: 6.1 mmol/min/mg
- Km [2]: 0.77 µM
